Source: ChEMBL document CHEMBL1157676, “Carboxymethylated-kappa-casein: a convenient tool for the identification of polyphenolic inhibitors of amyloid fibril formation” (Bioorg Med Chem, 2010)
Active and inactive are the calls of the source. The rule behind the calls is not given here.

Tests used:
[1] = Inhibition of reduced carboxymethylated kappa-casein fibril formation assessed as formation of shorter and stunted fibrils by transmission electron microscopy
[2] = Inhibition of reduced carboxymethylated kappa-casein fibril formation measured every 5 mins after 1000 mins by thioflavin T staining-based binding assay
Summary of the method: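 RCM-κ-CN fibrillation (0.5 mg/mL) at 37 °C, pH 7.2 phosphate (50 mM), 10 µM ThT, no shaking. ThT fluorescence 440/490 nm was read every 5 min over 1000 min. Duplicate samples. The positive control IC50 is the mean of four batches.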

[3] = Inhibition of reduced carboxymethylated kappa-casein fibril formation at 50 ug/mL measured every 5 mins after 1000 mins by thioflavin T staining-based binding assay
Summary of the method: (§1)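 RCM-κ-CN (0.5 mg/mL final) in 50 mM sodium phosphate pH 7.2 with 10 µM ThT and test compound (final DMSO ≤1%), incubated at 37 °C unshaken in sealed plates. Fluorescence (ex 440/em 490 nm) was read every 5 min for 1000 min. %FFi = 100×(ΔFc−ΔFs)/ΔFc versus a 1% DMSO control. Duplicates.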

[4] = Inhibition of reduced carboxymethylated kappa-casein fibril formation at 5 ug/mL measured every 5 mins after 1000 mins by thioflavin T staining-based binding assay
Summary of the method: as §1

[5] = Inhibition of reduced carboxymethylated kappa-casein fibril formation at 12.5 ug/mL measured every 5 mins after 1000 mins by thioflavin T staining-based binding assay
Summary of the method: as §1

[6] = Inhibition of reduced carboxymethylated kappa-casein fibril formation at 100 ug/mL measured every 5 mins after 1000 mins by thioflavin T staining-based binding assay
Summary of the method: as §1

[7] = Inhibition of beta amyloid (1 to 42) fibril formation at 50 ug/mL by thioflavin T staining-based binding assay
[8] = Inhibition of beta amyloid (1 to 40) fibril formation by thioflavin T staining-based binding assay
[9] = Inhibition of beta amyloid (1 to 42) fibril formation by thioflavin T staining-based binding assay
[10] = Inhibition of beta amyloid (1 to 40) fibril formation
[11] = Selectivity ratio of IC50 for reduced carboxymethylated kappa-casein fibril formation to IC50 for beta amyloid (1 to 40) fibril formation
[12] = Selectivity ratio of IC50 for reduced carboxymethylated kappa-casein fibril formation to IC50 for beta amyloid (1 to 42) fibril formation
[13] = Inhibition of reduced carboxymethylated kappa-casein fibril formation at 17 ug/mL measured every 5 mins after 1000 mins by thioflavin T staining-based binding assay
Summary of the method: as §1

[14] = Inhibition of beta amyloid (1 to 40) fibril formation after 24 hrs by fluorimetry
[15] = Inhibition of beta amyloid (1 to 42) fibril formation

Compound	inhibition [1]	IC50 [2]	inhibition [3]	IC50 [8]	IC50 [9]	further results
CC(=O)Oc1cc(OC(C)=O)c2c(=O)c(OC(C)=O)c(-c3ccc(OC(C)=O)c(OC(C)=O)c3)oc2c1	Active	6.8 µM	90%	–	–	–
CO/C(=C\c1ccc(OC)c(OC)c1)C(=O)c1c(O)cc(OC)cc1OC	–	–	35%	–	–	–
COc1ccc(-c2coc3cc(O)cc(O)c3c2=O)cc1	–	–	–	–	–	inhibition [4]: 0%
COc1ccc2c(=O)c(O)c(-c3cc(OC)c(OC)cc3CO)oc2c1	–	–	–	–	–	inhibition [5]: 0%
O=c1c(O)c(-c2ccc(O)cc2)oc2cc(O)ccc12	–	–	–	–	–	inhibition [4]: 0%
Oc1ccc([C@H]2Oc3cc(O)cc(O)c3C[C@H]2O)cc1	–	–	–	–	–	inhibition [6]: 17%
O=C1c2c(O)cc(O)cc2O[C@H](c2ccc(O)c(O)c2)[C@H]1O [(+)-TAXIFOLIN]	–	40.1 µM	84%	–	–	inhibition [7]: 57%
Oc1cc(O)c2c(c1)O[C@H](c1ccc(O)c(O)c1)[C@H](O)C2 [(-)-EPICATECHIN]	–	–	7%	2.8 µM	5.6 µM	–
COc1ccc(-c2coc3cc(O)ccc3c2=O)cc1O [CALYCOSIN]	–	–	–	–	–	inhibition [4]: 1%; IC50 [10]: Not Active
Oc1cc(O)c2c(c1)O[C@H](c1ccc(O)c(O)c1)[C@@H](O)C2 [CIANIDANOL]	–	–	0%	2.9 µM	5.3 µM	–
O=c1c(-c2ccc(O)cc2)coc2cc(O)ccc12 [DAIDZEIN]	–	–	25%	–	–	IC50 [10]: Active
O=C(O[C@@H]1Cc2c(O)cc(O)cc2O[C@@H]1c1cc(O)c(O)c(O)c1)c1cc(O)c(O)c(O)c1 [EPIGALOCATECHIN GALLATE]	–	3.7 µM	100%	–	–	Ratio IC50 [11]: 20; Ratio IC50 [12]: 10; inhibition [7]: 100%; IC50 ([10]; read-out: IC50): 0.18 µM
O=c1c(O)c(-c2ccccc2)oc2cc(O)cc(O)c12 [GALANGIN]	Active	61 µM	68%	–	–	IC50 [10]: Not Active
O=c1c(-c2ccc(O)cc2)coc2cc(O)cc(O)c12 [GENISTEIN]	–	190 µM	95%	–	–	inhibition [7]: 43%; IC50 [10]: Active
O=c1c(O)c(-c2ccc(O)cc2)oc2cc(O)cc(O)c12 [KAEMPFEROL]	Active	33 µM	86%	1.7 µM	3.2 µM	Ratio IC50 [11]: 20; Ratio IC50 [12]: 10
O=c1c(O)c(-c2ccc(O)cc2O)oc2cc(O)cc(O)c12 [MORIN]	–	49.5 µM	99%	0.24 µM	0.67 µM	Ratio IC50 [11]: 206; Ratio IC50 [12]: 74; inhibition [7]: 94%
O=c1c(O)c(-c2cc(O)c(O)c(O)c2)oc2cc(O)cc(O)c12 [MYRICETIN]	Active	–	–	0.29 µM	0.4 µM	inhibition [13]: 92%; IC50 [14]: 0.9 µM; IC50 [15]: 0.34 µM; IC50 ([10]; read-out: IC50): 0.2 µM
O=c1c(O)c(-c2ccc(O)c(O)c2)oc2cc(O)cc(O)c12 [QUERCETIN]	Active	13.6 µM	84%	0.24 µM	0.72 µM	Ratio IC50 [11]: 20; Ratio IC50 [12]: 10; inhibition [7]: 95%
O=c1c(O)c(-c2cc(O)c(O)c(O)c2)oc2cc(O)ccc12 [ROBINETIN]	Active	13.9 µM	–	–	–	inhibition [4]: 89%
